Measured values taken from ChEMBL document CHEMBL1138764, “Resistance-modifying agents. 11.(1) Pyrimido[5,4-d]pyrimidine modulators of antitumor drug activity. Synthesis and structure-activity relationships for nucleoside transport inhibition and binding to alpha1-acid glycoprotein” (J Med Chem, 2004).
Values joined by “and” are separate entries in the source; they are usually repeats but may differ in a detail not shown here. Equal values may be shown once. Active and inactive are the calls of the source. The rule behind the calls is not given here.

Key:
L1210 [1] = assay: Inhibition of [3H]thymidine uptake in L1210 cells at 1 uM; type: functional; details: Mus musculus
Method in brief: (§1)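 ³H-thymidine uptake into L1210 leukaemia cells measured by a modified rapid-mixing technique with inhibitor-stop. Values are mean ± SD of three or more separate determinations. IC50 is interpolated from concentration–inhibition curves.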

L1210 [2] = assay: Tested for the reduction in inhibition of [3H]thymidine uptake in L1210 cells in the presence of 5 mg/mL human AGP; type: functional, Mus musculus
Method in brief: (§2)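 Rapid-mixing, inhibitor-stop ³H-thymidine uptake into L1210 leukaemia cells run with 5 mg/mL human AGP present. Values are mean ± SD of three or more separate determinations. Significance of the difference from inhibition without AGP is taken at p ≤ 0.05.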

L1210 [3] = assay: Inhibition of [3H]thymidine uptake in L1210 cells in the presence of 5 mg/mL human AGP at 1 uM; type: functional, Mus musculus; method in brief: as §2
L1210 [4] = assay: Inhibition of [3H]thymidine uptake in L1210 cells; type: functional, cell-based; details: Mus musculus; method in brief: as §1
L1210 [5] = assay: Compound was tested for the inhibition of [3H]thymidine uptake in L1210 cells at 0.1 uM; type: functional; details: Mus musculus; method in brief: as §1
L1210 [6] = assay: Inhibition of [3H]thymidine uptake in L1210 cells at 10 uM; type: functional; details: Mus musculus; method in brief: as §1
L1210 [7] = assay: Compound was tested for the inhibition of [3H]thymidine uptake in L1210 cells at 100 uM; type: functional; details: Mus musculus; method in brief: as §1

Row | SMILES | inhibition at 1 µM (L1210 [1]) [%] | Reduction (L1210 [2]) | IC50 (L1210 [4]) [µM] | inhibition at 10 µM (L1210 [6]) [%] | further results
1 | CC(O)CNc1nc(N(C)Cc2ccccc2)c2nc(NCC(C)O)nc(N(C)Cc3ccccc3)c2n1 (centres undefined) | 56 | 77% | 0.7 |  | Inhibition (L1210 [3]): 12%; inhibition at 0.1 µM (L1210 [5]): 24%
2 | COc1ccc(CN(C)c2nc(NCC(C)O)nc3c(N(C)Cc4ccc(OC)c(OC)c4)nc(NCC(C)O)nc23)cc1OC (centres undefined) | 73 | 22% |  |  | Inhibition (L1210 [3]): 57%
3 | OCCNc1nc(NCc2ccccc2)c2nc(NCCO)nc(NCc3ccccc3)c2n1 | 46 |  | 0.75 |  | 
4 | COc1ccc(CN(C)c2nc(OCCCO)nc3c(N(C)Cc4ccc(OC)c(OC)c4)nc(OCCCO)nc23)cc1OC | 54 |  | 0.75 |  | 
5 | COCCOc1nc(N(C)Cc2ccccc2)c2nc(OCCOC)nc(N(C)Cc3ccccc3)c2n1 | 17 |  | 3.8 | 68 | 
6 | COc1ccc(CNc2nc(N(CCO)CCO)nc3c(NCc4ccc(OC)cc4)nc(N(CCO)CCO)nc23)cc1 | 65 | 29% | 0.25 | 96 | 
7 | CCC(C)COc1nc(N2CCCCC2)c2nc(OCC(C)CC)nc(N3CCCCC3)c2n1 (centres undefined) |  |  |  |  | inhibition (L1210 [6]): inactive
8 | COc1ccc(CNc2nc(NCC(C)O)nc3c(NCc4ccc(OC)c(OC)c4)nc(NCC(C)O)nc23)cc1OC (centres undefined) | 83 | 12% | 0.4 |  | Inhibition (L1210 [3]): 73%; inhibition at 0.1 µM (L1210 [5]): 38%
9 | OCCN(CCO)c1nc(N2CCc3ccccc3C2)c2nc(N(CCO)CCO)nc(N3CCc4ccccc4C3)c2n1 | 72 | 31% | 0.72 | 100 | 
10 | CCCOc1nc(N(C)Cc2ccccc2)c2nc(OCCC)nc(N(C)Cc3ccccc3)c2n1 |  |  |  | 8 | 
11 | C[C@H](O)COc1nc(N(C)Cc2ccccc2)c2nc(OC[C@@H](C)O)nc(N(C)Cc3ccccc3)c2n1 | 55 | 84% |  |  | Inhibition (L1210 [3]): 9%
12 | OCCN(CCO)c1nc(N2CCCCC2)c2nc(N(CCO)CCO)nc(N3CCCCC3)c2n1 [DIPYRIDAMOLE] |  | 87% and 96% | 0.34 |  | 
13 | COCCOc1nc(N(Cc2ccccc2)Cc2ccccc2)c2nc(OCCOC)nc(N(Cc3ccccc3)Cc3ccccc3)c2n1 | 9 |  |  | 15 | 
14 | COc1ccc(CN(C)c2nc(OCCCO)nc3c(N(C)Cc4ccc(OC)cc4)nc(OCCCO)nc23)cc1 | 78 | 59% | 0.22 |  | Inhibition (L1210 [3]): 32%; inhibition at 0.1 µM (L1210 [5]): 38%
15 | OCCN(CCO)c1nc(N2CCCC(O)C2)c2nc(N(CCO)CCO)nc(N3CCCC(O)C3)c2n1 (centres undefined) | 28 |  | 2.6 | 50 | 
16 | OCCCOc1nc(N2CCCCC2)c2nc(OCCCO)nc(N3CCCCC3)c2n1 | 35 |  |  | 76 | 
17 | COc1ccc(CN(C)c2nc(OCCO)nc3c(N(C)Cc4ccc(OC)cc4)nc(OCCO)nc23)cc1 | 74 | 77% | 0.43 |  | Inhibition (L1210 [3]): 17%; inhibition at 0.1 µM (L1210 [5]): 27%
18 | CN(Cc1ccccc1)c1nc(OCCO)nc2c(N(C)Cc3ccccc3)nc(OCCO)nc12 | 49 | 55% | 0.8 | 87 | Inhibition (L1210 [3]): 22%
19 | OCCN(CCO)c1nc(NCc2ccc(C(F)(F)F)cc2)c2nc(N(CCO)CCO)nc(NCc3ccc(C(F)(F)F)cc3)c2n1 | 32 |  |  | 60 | 
20 | COC[C@H](COc1nc(N2CCCCC2)c2nc(OC[C@H](COC)OC)nc(N3CCCCC3)c2n1)OC |  |  |  | 100 | 
21 | COCCOc1nc(N2CCCCC2)c2nc(OCCOC)nc(N3CCCCC3)c2n1 | 20 |  | 4.6 | 63 | 
22 | CCCOc1nc(N2CCCCC2)c2nc(OCCC)nc(N3CCCCC3)c2n1 |  |  | 52 | 37 | inhibition at 100 µM (L1210 [7]): 60%
23 | COc1ccc(CNc2nc(OCCCO)nc3c(NCc4ccc(OC)cc4)nc(OCCCO)nc23)cc1 | 63 | 21% | 0.46 |  | 
24 | Clc1nc(NCc2ccccc2)c2nc(Cl)nc(NCc3ccccc3)c2n1 |  |  |  |  | inhibition (L1210 [7]): inactive
25 | CCN(CC)c1nc(N2CCCCC2)c2nc(N(CC)CC)nc(N3CCCCC3)c2n1 |  |  |  |  | inhibition (L1210 [6]): inactive
26 | CN(Cc1ccccc1)c1nc(OCCCO)nc2c(N(C)Cc3ccccc3)nc(OCCCO)nc12 | 52 |  | 1.4 | 77 | 
